Assay results reported in ChEMBL document CHEMBL1124779, “Synthesis and antitumor activity of 1-[[(dialkylamino)alkyl]amino]-4-methyl-5H-pyrido[4,3-b]benzo[e]- and -benzo[g])indoles. A new class of antineoplastic agents” (1990).
≈ marks a conversion by molar mass, not a printed value.

Legend:
[1] = Cytotoxicity in the multiple tumor disk diffusion soft agar assay at the dose of 15 ug/disk against solid tumor C38.; assay type: functional, Mus musculus
In short: (§1)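 Soft agar disk diffusion: bottom layer 0.8% noble agar, top layer 0.47% noble agar, both in 1:1 CMRL-Fischer medium with 11% horse serum. Top layer seeded with 5×10^3 L1210 cells or 10^6 solid tumor cells (C38, PO3). Drug applied on a dried 6-mm filter-paper disk. Incubation 7-11 days. Inhibition zone measured by inverted microscope, in units (1 unit = 30 μm).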

[2] = system: L1210; test: Cytotoxicity in the multiple tumor disk diffusion soft agar assay at the dose of 15 ug/disk against leukemia L1210; assay type: functional, Mus musculus; in short: as §1
[3] = system: P388; test: In vivo T/C (survival time treated/survival time control x 100) was determined against P388 leukemia cells at 40 mg/Kg; assay type: functional, Mus musculus
In short: (§2)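 B6D2 F1 mice, at least five per group, were inoculated ip on day 0 with 10^6 viable P388 cells (25 mL/kg). Compounds were dissolved in distilled water and given ip (25 mL/kg) daily on days 1–4. Mortality was checked daily, with necropsy of dead animals. T/C×100 was median survival, treated versus control. Survivors beyond 50 days counted as cured and were excluded from the median.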

[4] = system: P388; test: (§3) In vitro cytotoxicity was determined against P388 leukemia cells; assay type: functional; details: Mus musculus, read-out: ID50 (the source's name)
In short: (§4)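 P388 cells in exponential growth, RPMI 1640 with 2 mM glutamine, 10 μM 2-mercaptoethanol and 10% FCS, 5% CO2, 37 °C. Cells at 10^5 cells/mL. Drugs in distilled water added on day 0. Cells counted by Coulter counter after 96 h. ID50 (μg/mL, 50% inhibition of proliferation) estimated by regression of concentration/response data.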

[5] = system: Mus musculus; test: In vivo total number of survivors was determined against L1210 Leukemia cells out of 8 mouse at 50 day; assay type: functional, Leukemia cell
In short: (§5)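 B6D2 F1 mice, at least five per group, were inoculated ip on day 0 with 10^5 viable L1210 cells (25 mL/kg). Compounds were dissolved in distilled water and given ip (25 mL/kg) on days 1–4. Deaths were checked daily, with necropsy to separate tumor from toxic death. T/C×100 was median survival of treated over controls. Mice surviving over 50 days counted as cured and were excluded from the median.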

[6] = Tested for mean number of metastases in treated/control animals x 100 (% T/C) for murine solid tumor model 3LL early stage that is intramuscularly implanted by the intravenous treatment at the dose of 20 mg/kg in 1-4 schedule; details: Mus musculus
[7] = system: Mus musculus; test: In vivo total number of survivors was determined against P388 leukemia cells out of 5 mouse at 50 day; assay type: functional; in short: as §2
[8] = system: P388; test: In vivo T/C (survival time treated/survival time control x 100) was determined against P388 leukemia cells at 20 mg/Kg; assay type: functional, Mus musculus; in short: as §2
[9] = Tested for the change in body weight between day 1 and 7 for murine solid tumor model 3LL early stage that is subcutaneously implanted by the intravenous treatment at the dose of 20 mg/kg in 1-4 schedule; assay type: functional, Mus musculus
[10] = Cytotoxicity in the multiple tumor disk diffusion soft agar assay at the dose of 15 ug/disk against solid tumor PO3; assay type: functional, Mus musculus; in short: as §1
[11] = species on record: Mus musculus; test: as §3; assay type: functional; details: read-out: ID50 (the source's name); in short: as §4
[12] = Tested for cytotoxicity in the multiple tumor disk diffusion soft agar assay at the dose of 15 ug/disk against solid tumor C38; range is 550-600; assay type: functional, Mus musculus; in short: as §1
[13] = system: L1210; test: Tested for cytotoxicity in the multiple tumor disk diffusion soft agar assay at the dose of 15 ug/disk against leukemia L1210; range is 420-490; assay type: functional, Mus musculus; in short: as §1
[14] = system: P388; test: In vivo T/C (survival time treated/survival time control x 100) was determined against P388 leukemia cells at 10 mg/Kg; assay type: functional, Mus musculus; in short: as §2
[15] = system: P388; test: In vivo T/C (survival time treated/survival time control x 100) was determined against P388 leukemia cells at 2.5 mg/Kg; assay type: functional, Mus musculus; in short: as §2
[16] = system: P388; test: In vivo T/C (survival time treated/survival time control x 100) was determined against P388 leukemia cells at 5.0 mg/Kg; assay type: functional, Mus musculus; in short: as §2
[17] = system: L1210; test: Tested for cytotoxicity in the multiple tumor disk diffusion soft agar assay at the dose of 15 ug/disk against leukemia L1210; range is 450-650; assay type: functional, Mus musculus; in short: as §1
[18] = system: L1210; test: In vivo T/C (survival time treated/survival time control x 100) was determined against L1210 leukemia cells at 10 mg/Kg; assay type: functional, Mus musculus; in short: as §5
[19] = system: L1210; test: Tested for cytotoxicity in the multiple tumor disk diffusion soft agar assay at the dose of 15 ug/disk against leukemia L1210; assay type: functional, Mus musculus; in short: as §1
[20] = Tested for cytotoxicity in the multiple tumor disk diffusion soft agar assay at the dose of 15 ug/disk against solid tumor C38; assay type: functional, Mus musculus; in short: as §1
[21] = Tested for mean number of metastases of treated /control animals x 100 (% T/C) for murine solid tumor model 3LL advanced stage that is intramuscularly implanted by the intravenous treatment at the dose of 10 mg/kg in 7-10 schedule; details: Mus musculus
[22] = Tested for medium tumor weight of treated /control animals x 100 (% T/C) for murine solid tumor model C26 early stage that is subcutaneously implanted by the intravenous treatment at the dose of 10 mg/kg in 1-4 schedule; assay type: functional, Mus musculus
In short: (§6)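 sc implant of 1 mm³ tumor fragment. MA 16/C in C3H mice, B16 in C57BL/6 mice, C26 in CD2F1 mice; 10 per group. iv dosing on days 1-4 at 10 mL/kg. Mice weighed daily. Killed day 14 (C26) or day 15 (MA 16/C, B16) and tumors weighed. T/C×100 from median tumor weight, treated vs control. Body weight change taken from day 1 to 7.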

[23] = Tested for medium tumor weight of treated /control animals x 100 (% T/C) for murine solid tumor model 3LL early stage that is subcutaneously implanted by the intravenous treatment at the dose of 10 mg/kg in 1-4 schedule; assay type: functional, Mus musculus
[24] = Tested for medium tumor weight of treated /control animals x 100 (% T/C) for murine solid tumor model MA 16/C early stage that is subcutaneously implanted by the intravenous treatment at the dose of 10 mg/kg in 1-4 schedule; assay type: functional, Mus musculus; in short: as §6
[25] = Tested for the change in body weight between day1 and 7 for murine solid tumor model MA 16/C early stage that is subcutaneously implanted by the intravenous treatment; assay type: functional, Mus musculus
In short: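 Mice given sc 1 mm³ tumor fragment: C26 in CD2F1 mice, MA 16/C in C3H mice (tumors passaged in strain of origin), 10 per group. Drug given iv days 1–4 at 10 mL/kg. Animals weighed daily and watched for toxicity. Body-weight change taken from day 1 to day 7. Killed day 14 (C26) or 15 (MA 16/C).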

[26] = Tested for the change in body weight between day 1 and 7 for murine solid tumor model C26 early stage that is subcutaneously implanted by the intravenous treatment at the dose of 10 mg/kg in 1-4 schedule; assay type: functional, Mus musculus; in short: as §6
[27] = Tested for the change in body weight between day 1 and 7 for murine solid tumor model B16 early stage that is subcutaneously implanted by the intravenous treatment at the dose of 10 mg/kg in 1-4 schedule; assay type: functional; details: Mus musculus, dose 5 mg/kg, in the assay text read “5 mg/kg” for “10 mg/kg”; in short: as §6
[28] = Tested for the change in body weight between day 1 and 14 for murine solid tumor model 3LL advanced stage that is intramuscularly implanted by the intravenous treatment at the dose of 10 mg/kg in 7-10 schedule; details: Mus musculus
[29] = Tested for medium tumor weight of treated /control animals x 100 (% T/C) for murine solid tumor model B16 early stage that is subcutaneously implanted by the intravenous treatment at the dose of 5 mg/kg in 1-4 schedule; assay type: functional, Mus musculus; in short: as §6
[30] = Tested for the change in body weight between day 1 and 7 for murine solid tumor model 3LL early stage that is subcutaneously implanted by the intravenous treatment at the dose of 5 mg/kg in 1-4 schedule; assay type: functional, Mus musculus

CCN(CC)CCCNc1ncc(C)c2c1c1ccc3c(OC)cccc3c1n2C
Cytotoxicity [1]: 430 U | Cytotoxicity [2]: 450 U | T/C x100 [3]: 124 | IC50 [4]: 0.75 mg/L (≈ 1.85 µM)

Cc1c[nH]c(NCC(C)CN(C)C)c2c3c(ccc4cc(O)ccc43)nc1-2 (stereo not drawn)
Survivors [5]: 2 | T/C [6]: 0% | Cytotoxicity [1]: 675 U | Survivors [7]: 3 | T/C x100 [8]: 213 | Change in weight [9]: -1.7 g | Cytotoxicity [2]: 300 U | Cytotoxicity [10]: 850 U | IC50 [11]: 0.1 mg/L (≈ 0.276 µM)

Cc1c[nH]c(NCCCN(C)C)c2c3ccc4ccccc4c3nc1-2
Cytotoxicity [12]: 550 U | Cytotoxicity [13]: 420 U | Cytotoxicity [2]: 500 U | Cytotoxicity [10]: 310 U | T/C x100 [14]: 115 | IC50 [4]: 0.375 mg/L (≈ 1.13 µM)

Cc1c[nH]c(NCCCN(C)C)c2c3cc(O)ccc3nc1-2
T/C x100 [15]: 130

COc1cccc2c1ccc1c2[nH]c2c(C)cnc(NCCCN(C)C)c21
T/C x100 [8]: 121 | Cytotoxicity [2]: 280 U | Cytotoxicity [10]: 225 U | IC50 [4]: 0.15 mg/L (≈ 0.414 µM)

Cc1cnc(NCCCN(C)C)c2c3cc(O)ccc3n(C)c12
T/C x100 [16]: 128

CCN(CC)CCCNc1ncc(C)c2[nH]c3ccc4cc(O)ccc4c3c12
Cytotoxicity [1]: 625 U | Cytotoxicity [2]: 475 U | Cytotoxicity [10]: 900 U | T/C x100 [14]: 215 | Cytotoxicity [17]: 450 U | T/C x100 [18]: 149 | IC50 [4]: 0.05 mg/L (≈ 0.133 µM)

Cc1cnc(NCCCN(C)C)c2c1[nH]c1ccc3ccccc3c12
Cytotoxicity [19]: 550 U | Cytotoxicity [20]: 675 U | IC50 [4]: 0.1 mg/L (≈ 0.301 µM)

Cc1cnc(NCCCN(C)C)c2c1[nH]c1ccc3cc(O)ccc3c12 [INTOPLICINE]
Survivors [5]: 5 | T/C [21]: 34% | T/C [22]: 0% | T/C [23]: 0% | T/C [24]: 2% | Cytotoxicity [2]: 375 U | Cytotoxicity [20]: 700 U | Change in weight [25]: -1.7 g | T/C x100 [16]: 182 | Cytotoxicity [10]: 850 U | T/C x100 [14]: 270 | Change in weight [26]: -1.9 g | Change in weight [27]: -1.1 g | Change in weight [28]: -2.8 g | T/C [29]: 28% | T/C x100 [18]: 143 | Change in weight [30]: -2.1 g | IC50 [4]: 0.025 mg/L (≈ 0.0717 µM)
